Values after ≈ are worked out from the molar mass of the structure shown. Active and inactive are the calls of the source. The rule behind the calls is not given here.
Key:
Enterococcus faecium [1] = experiment: Antibacterial activity against Enterococcus faecium ATCC 700221 by CLSI protocol based assay; type: functional
Method in brief: (§1)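 Broth microdilution per CLSI. Strains grown aerobically overnight on trypticase soy agar at 37 °C. Inoculum set to 0.5 McFarland, diluted in trypticase soy broth to about 5 × 10⁵ CFU/mL. Agents serially diluted, plates incubated aerobically at 37 °C for 18–20 h. MIC is the lowest concentration with no visible growth. Compound stocks 10 mg/mL in DMSO.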

Enterococcus faecium [2] = experiment: Antibacterial activity against Enterococcus faecium HM965 incubated for 18 to 20 hrs under aerobic condition by CLSI protocol based broth microdilution assay; type: functional; details: time hrs 18-20; method in brief: as §1
Enterococcus faecium [3] = experiment: Antibacterial activity against Enterococcus faecium HM968 incubated for 18 to 20 hrs under aerobic condition by CLSI protocol based broth microdilution assay; type: functional; details: time hrs 18-20; method in brief: as §1
Enterococcus faecium [4] = experiment: Antibacterial activity against Enterococcus faecium NR-28978 incubated for 18 to 20 hrs under aerobic condition by CLSI protocol based broth microdilution assay; type: functional; details: time hrs 18-20; method in brief: as §1
Enterococcus faecium [5] = experiment: Antibacterial activity against Enterococcus faecium NR-31903 incubated for 18 to 20 hrs under aerobic condition by CLSI protocol based broth microdilution assay; type: functional; details: time hrs 18-20; method in brief: as §1
Enterococcus faecium [6] = experiment: Antibacterial activity against Enterococcus faecium NR-32065 incubated for 18 to 20 hrs under aerobic condition by CLSI protocol based broth microdilution assay; type: functional; details: time hrs 18-20; method in brief: as §1
Enterococcus faecium [7] = experiment: Antibacterial activity against Enterococcus faecium NR-31914 incubated for 18 to 20 hrs under aerobic condition by CLSI protocol based broth microdilution assay; type: functional; details: time hrs 18-20; method in brief: as §1
Enterococcus faecium [8] = experiment: Antibacterial activity against Enterococcus faecium NR-31916 incubated for 18 to 20 hrs under aerobic condition by CLSI protocol based broth microdilution assay; type: functional; details: time hrs 18-20; method in brief: as §1
Enterococcus faecium [9] = experiment: Antibacterial activity against Enterococcus faecium NR-32052 incubated for 18 to 20 hrs under aerobic condition by CLSI protocol based broth microdilution assay; type: functional; details: time hrs 18-20; method in brief: as §1
Enterococcus faecium [10] = experiment: Antibacterial activity against Enterococcus faecium NR-31971 incubated for 18 to 20 hrs under aerobic condition by CLSI protocol based broth microdilution assay; type: functional; details: time hrs 18-20; method in brief: as §1
Enterococcus faecalis [11] = experiment: Antibacterial activity against Enterococcus faecalis HM-335 incubated for 18 to 20 hrs under aerobic condition by CLSI protocol based broth microdilution assay; type: functional; details: time hrs 18-20; method in brief: as §1
Enterococcus faecalis [12] = experiment: Antibacterial activity against Enterococcus faecalis HM-334 incubated for 18 to 20 hrs under aerobic condition by CLSI protocol based broth microdilution assay; type: functional; details: time hrs 18-20; method in brief: as §1
Caco-2 = experiment: Cytotoxicity against human Caco2 cells at 128 ug/ml incubated for 2 hrs by MTS assay; type: cell-based; details: caco-2, 2 h, dose 128 µg/ml
Method in brief: (§2)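 Caco-2 cells maintained in DMEM with 10% FBS, non-essential amino acids and penicillin-streptomycin at 37 °C, 5% CO₂. Compound exposure for 2 h in serum-free medium at several concentrations; DMSO-matched controls. Viability expressed relative to DMSO controls (mean ± SD), and CC₅₀ derived.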

[13] = Cytotoxicity against human Caco2 cells incubated for 2 hrs by MTS assay; type: cell-based; details: Caco-2 cells; method in brief: as §2
Enterococcus faecium [14] = experiment: Inhibition of carbonic anhydrase in Enterococcus faecium ATCC 700221 assessed as antibacterial activity incubated for 18 to 20 hrs in presence of ambient air by CLSI protocol based broth microdilution assay; details: time hrs 18-20
Method in brief: (§3)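 CLSI broth microdilution: inoculum about 5 × 10⁵ CFU/mL in trypticase soy broth with serial dilutions of agents. Paired plates incubated at 37 °C for 18–20 h, one set in ambient air ("normal"), the other under 5% CO₂. MIC is the lowest concentration completely inhibiting visible growth.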

Enterococcus faecium [15] = experiment: Inhibition of carbonic anhydrase in Enterococcus faecium ATCC 700221 assessed as antibacterial activity incubated for 18 to 20 hrs in presence of 5% CO2 by CLSI protocol based broth microdilution assay; details: time hrs 18-20; method in brief: as §3
Enterococcus faecium [16] = experiment: Bacteriostatic activity against Enterococcus faecium ATCC 700221 assessed as reduction in bacterial burden at 5 times MIC preincubated for 24 hrs followed by replating on soya agar plates and measured after 16 hrs by time-kill assay; type: functional, organism-based
Method in brief: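 E. faecium ATCC 700221 overnight culture diluted in trypticase soy broth to 3.5 × 10⁶ CFU/mL. […] Samples taken at 2, 4, 6, 8, 12 and 24 h, diluted in PBS and plated on trypticase soy agar. Colonies counted after 16 h at 37 °C. Detection limit 100 CFU/mL. Two-way ANOVA with Dunnett's test.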

[17] = Aqueous solubility of compound in pH 7.4 PBS measured at 24 hrs by HPLC analysis; type: physicochemical; details: buffer, pH 7.4, 24 h
Method in brief: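 HPLC principal-peak area of the buffer sample compared with a 200 μM calibration standard in methanol/water 60/40.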

[18] = Apparent permeability across apical to basolateral side in human Caco2 cells; type: ADME, cell-based; details: caco-2
Method in brief: (§4)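 Bi-directional Caco-2 monolayer permeability, run at Eurofins: donor at pH 6.5, receiver at pH 7.4, both A→B and B→A. Papp derived from receiver concentration at the end point, incubation time, monolayer area and mid-point donor concentration. Concentrations taken as peak areas.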

[19] = Apparent permeability across basolateral to apical side in human Caco2 cells; type: ADME, cell-based; details: caco-2; method in brief: as §4
[20] = Metabolic stability in human liver microsomes assessed as compound remaining measured after 60 mins; type: ADME, Microsome; details: 1 h
Method in brief: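 Human liver microsomes at 0.1 mg/mL, 37 °C. Percent parent remaining at 60 min, mean of 2 replicates.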

[21] = Half life in human liver microsomes after 60 mins; type: ADME, Microsome; details: 1 h
Enterococcus faecium [22] = experiment: Antibacterial activity against Enterococcus faecium NR-31972 incubated for 18 to 20 hrs under aerobic condition by CLSI protocol based broth microdilution assay; type: functional; details: time hrs 18-20; method in brief: as §1
Enterococcus faecium [23] = experiment: Inhibition of carbonic anhydrase in Enterococcus faecium NR-31971 assessed as antibacterial activity incubated for 18 to 20 hrs in presence of ambient air by CLSI protocol based broth microdilution assay; details: time hrs 18-20; method in brief: as §3
Enterococcus faecium [24] = experiment: Inhibition of carbonic anhydrase in Enterococcus faecium NR-31972 assessed as antibacterial activity incubated for 18 to 20 hrs in presence of ambient air by CLSI protocol based broth microdilution assay; details: time hrs 18-20; method in brief: as §3
Enterococcus faecium [25] = experiment: Inhibition of carbonic anhydrase in Enterococcus faecium HM-965 assessed as antibacterial activity incubated for 18 to 20 hrs in presence of ambient air by CLSI protocol based broth microdilution assay; details: time hrs 18-20; method in brief: as §3
Enterococcus faecalis [26] = experiment: Inhibition of carbonic anhydrase in Enterococcus faecalis HM-334 assessed as antibacterial activity incubated for 18 to 20 hrs in presence of ambient air by CLSI protocol based broth microdilution assay; details: time hrs 18-20; method in brief: as §3
Enterococcus faecium [27] = experiment: Inhibition of carbonic anhydrase in Enterococcus faecium NR-31971 assessed as antibacterial activity incubated for 18 to 20 hrs in presence of 5% CO2 by CLSI protocol based broth microdilution assay; details: time hrs 18-20; method in brief: as §3
Enterococcus faecium [28] = experiment: Inhibition of carbonic anhydrase in Enterococcus faecium NR-31972 assessed as antibacterial activity incubated for 18 to 20 hrs in presence of 5% CO2 by CLSI protocol based broth microdilution assay; details: time hrs 18-20; method in brief: as §3
Enterococcus faecium [29] = experiment: Inhibition of carbonic anhydrase in Enterococcus faecium HM-965 assessed as antibacterial activity incubated for 18 to 20 hrs in presence of 5% CO2 by CLSI protocol based broth microdilution assay; details: time hrs 18-20; method in brief: as §3
Enterococcus faecalis [30] = experiment: Inhibition of carbonic anhydrase in Enterococcus faecalis HM-334 assessed as antibacterial activity incubated for 18 to 20 hrs in presence of 5% CO2 by CLSI protocol based broth microdilution assay; details: time hrs 18-20; method in brief: as §3

For `CCOc1ccc2nc(S(N)(=O)=O)sc2c1` [ETHOXZOLAMIDE], which MIC (Enterococcus faecium [1]) is on record?
Its MIC is 1 µg/mL (≈ 3.87 µM).

With `NS(=O)(=O)c1nnc(NC(=O)CN2CCOCC2)s1` as the compound, how does the MIC (Enterococcus faecium [2]) read?
Its MIC is 1 µg/mL (≈ 3.25 µM).

And the MIC (Enterococcus faecium [3])?
Its MIC is 1 µg/mL (≈ 3.25 µM).

What about the MIC (Enterococcus faecium [4]) of the same compound?
The MIC was 2 µg/mL (≈ 6.51 µM).

And the MIC (Enterococcus faecium [5])?
Its MIC is 2 µg/mL (≈ 6.51 µM).

And the MIC (Enterococcus faecium [6])?
Its MIC is 2 µg/mL (≈ 6.51 µM).

And the MIC (Enterococcus faecium [7])?
Its MIC is 2 µg/mL (≈ 6.51 µM).

What about the MIC (Enterococcus faecium [8]) of the same compound?
The MIC was 1 µg/mL (≈ 3.25 µM).

And the MIC (Enterococcus faecium [9])?
The MIC was 1 µg/mL (≈ 3.25 µM).

What about the MIC (Enterococcus faecium [10]) of the same compound?
The MIC was 2 µg/mL (≈ 6.51 µM).

What about the MIC (Enterococcus faecalis [11]) of the same compound?
Its MIC is 0.5 µg/mL (≈ 1.63 µM).

And the MIC (Enterococcus faecalis [12])?
Its MIC is 4 µg/mL (≈ 13 µM).

And the Activity (Caco-2)?
The Activity was “Non-Toxic”.

What about the CC50 at 2 h [13] of the same compound?
Its CC50 at 2 h is > 128 µg/mL.

And the inhibition (Enterococcus faecium [14])?
The inhibition was “Active”.

What about the inhibition (Enterococcus faecium [15]) of the same compound?
The inhibition was “inactive”.

And the Activity (Enterococcus faecium [16])?
Its Activity is “Active”.

What about the solubility [17] of the same compound?
The solubility was 126.6 µM (≈ 38.9 µg/mL).

And the Papp [18]?
Its Papp is < 0.17 10^-6 cm/s.

And the Papp [19]?
Its Papp is < 0.17 10^-6 cm/s.

What about the Stabilty [20] of the same compound?
The Stabilty was 86%.

What about the t1/2 [21] of the same compound?
The t1/2 was 4.95 h.

And the MIC (Enterococcus faecium [22])?
Its MIC is 4 µg/mL (≈ 13 µM).

For `CC(=O)Nc1nnc(S(N)(=O)=O)s1` [ACETAZOLAMIDE], which MIC (Enterococcus faecium [23]) is on record?
The MIC was 2 µg/mL.

And the MIC (Enterococcus faecium [24])?
Its MIC is 2 µg/mL.

And the MIC (Enterococcus faecium [25])?
Its MIC is 2 µg/mL.

What about the MIC (Enterococcus faecalis [26]) of the same compound?
Its MIC is 2 µg/mL.

And the MIC (Enterococcus faecium [14])?
The MIC was 1 µg/mL.

And the MIC (Enterococcus faecium [27])?
Its MIC is > 64 µg/mL.

What about the MIC (Enterococcus faecium [28]) of the same compound?
The MIC was > 64 µg/mL.

What about the MIC (Enterococcus faecium [29]) of the same compound?
The MIC was > 64 µg/mL.

And the MIC (Enterococcus faecalis [30])?
The MIC was > 64 µg/mL.

What about the MIC (Enterococcus faecium [15]) of the same compound?
Its MIC is > 64 µg/mL.

What about the Activity (Enterococcus faecium [16]) of the same compound?
The Activity was “Active”.

And the Papp A→B [18]?
Its Papp A→B is 0.19 ×10⁻⁶ cm/s.

And the Papp B→A [19]?
The Papp B→A was 0.77 ×10⁻⁶ cm/s.

What about the MIC (Enterococcus faecium [1]) of the same compound?
Its MIC is 0.5 µg/mL (≈ 2.25 µM).

Reference: ChEMBL document CHEMBL4725360, “Optimization of Acetazolamide-Based Scaffold as Potent Inhibitors of Vancomycin-Resistant Enterococcus” (J Med Chem, 2020)
